According to ChEMBL document CHEMBL4396904, “Design, Synthesis, and Anti-HBV Activity of New Bis(l-amino acid) Ester Tenofovir Prodrugs” (ACS Med Chem Lett, 2019):
Activity calls are given as the source filed them. The rule behind the calls is not given here.

Assays:
[1] = Selectivity index, ratio of CC50 for human HepG2.2.15 cells to IC50 for HBV infected in human HepG2.2.15 cells; format: toxicity, cell-based; conditions: read-out: Ratio CC50/IC50
Procedure, shortened: (§1)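 HepG 2.2.15 cells; IC50 is the concentration giving 50% inhibition of cytoplasmic HBV-DNA synthesis; CC50 comes from a CPE (cytopathic effect) cytotoxicity assay in the same cells. Both were derived by the Reed & Muench method, and each experiment was run at least twice separately. SI = CC50/IC50.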

[2] = AUC(0 to infinity) in Sprague-Dawley rat at 20 mg/kg, po administered as single dose and measured after 0.25 to 24 hrs by HPLC analysis; format: ADME, organism-based; design: dose 20 mg/kg, time infinity, route oral; conditions: in vivo
Procedure, shortened: (§2)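 Male/female unspecified SD rats, n = 3 per group, received a single dose of TFV at 20 mg/kg by mouth or 5 mg/kg intravenously. Prodrugs were given orally at an equimolar […]. PK parameters were calculated for the released TFV and reported as means.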

[3] = Half-life in Sprague-Dawley rat at 5 mg/kg, iv; format: ADME, organism-based; conditions: in vivo; procedure, shortened: as §2
Hepatitis B virus [4] = assay: Antiviral activity against HBV infected in human HepG2.2.15 cells assessed as reduction in cytoplasmic DNA synthesis by reed and munch method; format: functional, organism-based; procedure, shortened: as §1
[5] = Half-life in Sprague-Dawley rat at 20 mg/kg, po administered as single dose and measured after 0.25 to 24 hrs by HPLC analysis; format: ADME, organism-based; conditions: in vivo; procedure, shortened: as §2
[6] = Cmax in Sprague-Dawley rat at 20 mg/kg, po administered as single dose and measured after 0.25 to 24 hrs by HPLC analysis; format: ADME, organism-based; design: dose 20 mg/kg, route oral; conditions: in vivo; procedure, shortened: as §2
[7] = Oral bioavailability in Sprague-Dawley rat at 20 mg/kg administered as single dose and measured after 0.25 to 24 hrs by HPLC analysis; format: ADME, organism-based; conditions: in vivo; procedure, shortened: as §2
[8] = Clearance in Sprague-Dawley rat at 5 mg/kg, iv; format: ADME, organism-based; conditions: in vivo; procedure, shortened: as §2
[9] = AUC(0 to infinity) in Sprague-Dawley rat at 5 mg/kg, iv; format: ADME, organism-based; design: dose 5 mg/kg, route intravenous, time infinity; conditions: in vivo; procedure, shortened: as §2
[10] = Tmax in Sprague-Dawley rat at 20 mg/kg, po administered as single dose and measured after 0.25 to 24 hrs by HPLC analysis; format: ADME, organism-based; conditions: in vivo; procedure, shortened: as §2
[11] = Cytotoxicity against human HepG2.2.15 cells infected with HBV; format: cell-based, HepG2 2.2.15; procedure, shortened: as §1
Hepatitis B virus [12] = assay: Antiviral activity against HBV infected in pekin duck assessed as reduction in serum viral DNA level administered via oral gavage twice daily for 14 days and measured on day 14 post treatment and on day 3 after treatment cessation by qRT-PCR analysis; format: functional, organism-based
Procedure, shortened: (§3)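 DHBV-infected ducks, six per group, were gavaged twice daily at 0.1, 0.2 or […] or with vehicle (0.5% CMC-Na or water); 3TC was given orally once daily. Blood was collected at day 0 (pretreatment), day 7, day 14 and 3 days after cessation. Serum DHBV DNA was extracted and quantified by real-time PCR. Body weight was monitored during treatment. Comparison was against vehicle.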

[13] = Toxicity against Pekin duck infected with HBV assessed as change in body weight at 0.1 to 0.4 mmol/kg, po twice daily for 14 days administered via gavage and measured every day during compound dosing; format: organism-based; conditions: anas platyrhynchos, in vivo, 336 h; procedure, shortened: as §3
HBV genotype D [14] = assay: Antiviral activity against HBV genotype D hydrodynamically infected as pHBV1.3 mer plasmid carrying viral genome in C57BL/6 mouse assessed as log10 reduction in serum viral DNA level at 0.10 to 0.50 mmol/kg/day, po via gavage administered as twice daily dosage and measured on day 4 post treatment by qRT-PCR analysis; format: functional, hepatitis B virus genotype D
Procedure, shortened: (§4)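 C57BL/6 mice were hydrodynamically injected with HBV 1.3mer plasmid. From one day later (day 0), they were gavaged twice daily at […] or with vehicle; ETV was given orally once daily; n = 5-6 per group. Blood was taken at days 0, 2, 4 and 6, and serum HBV DNA was measured by real-time PCR. Body weight was recorded over 6 days of treatment. Significance was set against vehicle.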

[15] = Toxicity against C57BL/6 mouse hydrodynamically infected with pHBV1.3 mer plasmid carrying HBV genotype D assessed as change in body weight at 0.1 to 1 mg/kg, po once daily and measured upto 6 days post treatment; format: organism-based; conditions: in vivo, 144 h
HBV genotype D [16] = assay: Antiviral activity against HBV genotype D hydrodynamically infected as pHBV1.3 mer plasmid carrying viral genome in C57BL/6 mouse assessed as reduction in serum viral DNA level at 0.1 to 1 mg/kg, po once daily and measured upto 6 days post treatment by qRT-PCR analysis; format: functional, organism-based; conditions: hepatitis B virus genotype D
Procedure, shortened: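 C57BL/6 mice received the HBV 1.3mer plasmid by hydrodynamic tail-vein injection. From one day later they were dosed by oral gavage twice daily at […], with vehicle groups of 20% Kolliphor HS 15 or water; ETV was given once daily. There were 5-6 mice per group. Serum HBV DNA was measured by real-time PCR on days 0, 2, 4 and 6, and body weight was tracked over the 6 days.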

HBV genotype D [17] = assay: Antiviral activity against HBV genotype D hydrodynamically infected as pHBV1.3 mer plasmid carrying viral genome in C57BL/6 mouse assessed as reduction in serum viral DNA level administered via oral gavage twice daily and measured upto 6 days post treatment by qRT-PCR analysis; format: functional, organism-based; conditions: hepatitis B virus genotype D; procedure, shortened: as §4
Rattus norvegicus [18] = assay: Ratio of compound oral bioavailability in Sprague-Dawley rat at 45.5 mg/kg administered as single dose to TFV oral bioavailability in Sprague-Dawley rat at 20 mg/kg administered as single dose by HPLC analysis; format: ADME, organism-based; conditions: in vivo
Procedure, shortened: (§5)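 SD rats received a single oral dose at equimolar […] (TFV 20 mg/kg); intravenous TFV was given at 5 mg/kg. PK parameters were derived from plasma TFV, including oral bioavailability F; n = 3 per group.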

Hepatitis B virus [19] = assay: Potency index, ratio of Lamivudine IC50 to compound IC50 for antiviral activity against HBV infected in human HepG2.2.15 cells; format: functional
Hepatitis B virus [20] = assay: Potency index, ratio of TFV IC50 to compound IC50 for antiviral activity against HBV infected in human HepG2.2.15 cells; format: functional
Rattus norvegicus [21] = assay: Ratio of compound oral bioavailability in Sprague-Dawley rat at 45.5 mg/kg administered as single dose to TDF oral bioavailability in Sprague-Dawley rat at 44.3 mg/kg administered as single dose by HPLC analysis; format: ADME, organism-based; conditions: in vivo; procedure, shortened: as §5
[22] = Toxicity against Pekin duck infected with HBV assessed as change in body weight at 0.2 to 0.4 mmol/kg, […] for 14 days and measured every day during compound dosing; format: organism-based; conditions: anas platyrhynchos, in vivo, po, 336 h
Procedure, shortened: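 DHBV-infected ducks, six per group, were gavaged twice daily at 0.1, 0.2 or […], with vehicle groups of 0.5% CMC-Na or water; 3TC was given orally once daily. Serum DHBV DNA was measured by real-time PCR on days 0, 7 and 14 and 3 days after dosing stopped, and body weight was monitored. Data are mean ± SD.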

Hepatitis B virus [23] = assay: Antiviral activity against HBV infected in pekin duck assessed as reduction in serum viral DNA level at 0.4 mmol/kg, po once daily for 14 days and measured on days 7, 14 post treatment and on day 3 after treatment cessation by qRT-PCR analysis; format: functional, organism-based

SMILES | selectivity ratio [1] | IC50 (Hepatitis B virus [4]) [µM] | CC50 [11] [µM] | further results
C[C@H](Cn1cnc2c(N)ncnc21)OCP(=O)(O)O [TENOFOVIR ANHYDROUS] | 27 | 16 | 435 | AUC(0-inf) [2]: 0.888 µg·h/mL; half-life [3]: 10.2 h; half-life [5]: 3.56 h; Cmax [6]: 0.207 µg/mL; bioavailability [7]: 1.41%; clearance [8]: 0.321 L/h/kg; AUC(0-inf) [9]: 15.8 µg·h/mL; Tmax [10]: 0.833 h
CC[C@H](C)[C@H](N)C(=O)OCCCOP(=O)(CO[C@H](C)Cn1cnc2c(N)ncnc21)OCCCOC(=O)[C@@H](N)[C@@H](C)CC |  | > 49.6 | 315 | 
CC(C)OC(=O)OCOP(=O)(CO[C@H](C)Cn1cnc2c(N)ncnc21)OCOC(=O)OC(C)C.O=C(O)/C=C/C(=O)O [TENOFOVIR DISOPROXIL FUMARATE] | 24 | 0.85 | 20.7 | inhibition (Hepatitis B virus [12]): Dose-dependent effect; Activity [13]: Non-Toxic; log(activity) (HBV genotype D [14]): 1.7
CC(C)C[C@H](N)C(=O)OCCOP(=O)(CO[C@H](C)Cn1cnc2c(N)ncnc21)OCCOC(=O)[C@@H](N)CC(C)C |  | > 13 | 218 | 
C[C@H](Cn1cnc2c(N)ncnc21)OCP(=O)(OCCOC(=O)[C@@H](N)Cc1ccccc1)OCCOC(=O)[C@@H](N)Cc1ccccc1 | 97 | 2.93 | 315 | 
CC(C)[C@H](N)C(=O)OCCOP(=O)(CO[C@H](C)Cn1cnc2c(N)ncnc21)OCCOC(=O)[C@@H](N)C(C)C | 84 | 2.6 | 218 | 
C=C1[C@H](CO)[C@@H](O)C[C@@H]1n1cnc2c(=O)[nH]c(N)nc21.O [ENTECAVIR] |  |  |  | Activity [15]: Non-Toxic; inhibition (HBV genotype D [16]): Active
CC[C@H](C)[C@H](N)C(=O)OCCOP(=O)(CO[C@H](C)Cn1cnc2c(N)ncnc21)OCCOC(=O)[C@@H](N)[C@@H](C)CC | 24 | 12.2 | 294 | 
CC(C)[C@H](N)C(=O)OCOP(=O)(CO[C@H](C)Cn1cnc2c(N)ncnc21)OCOC(=O)[C@@H](N)C(C)C.Cl | 80 | 0.71 | 57.3 | inhibition (HBV genotype D [17]): Dose-dependent effect; inhibition (Hepatitis B virus [12]): Dose-dependent effect; Ratio (Rattus norvegicus [18]): 7; Ratio IC50 (Hepatitis B virus [19]): 3; Activity [13]: Non-Toxic; Ratio IC50 (Hepatitis B virus [20]): 22; log(activity) (HBV genotype D [14]): 1.1; Ratio (Rattus norvegicus [21]): 3
CC(C)[C@H](N)C(=O)OCCCOP(=O)(CO[C@H](C)Cn1cnc2c(N)ncnc21)OCCCOC(=O)[C@@H](N)C(C)C |  | > 3.24 | 51.9 | 
CC(C)C[C@H](N)C(=O)OCCCOP(=O)(CO[C@H](C)Cn1cnc2c(N)ncnc21)OCCCOC(=O)[C@@H](N)CC(C)C | 47 | 4.22 | 218 | 
Nc1ccn([C@@H]2CS[C@H](CO)O2)c(=O)n1 [LAMIVUDINE] | > 98 | 2.22 | > 218 | Activity [22]: Non-Toxic; inhibition (Hepatitis B virus [23]): Active
